Data from ChEMBL document CHEMBL4138242, “Synthesis and antibacterial evaluation of novel cationic chalcone derivatives possessing broad spectrum antibacterial activity” (Eur J Med Chem, 2018).
The source made the active and inactive calls.

How the values were obtained:
Staphylococcus aureus [1] = assay: Disruption of 24 hrs cultured Staphylococcus aureus ATCC 29213 biofilm assessed as cell viability in biofilm at 16 ug/ml after 24 hrs by crystal violet staining-based assay (reference value: 15.96 log10CFU/ml); type: functional
Klebsiella pneumoniae [2] = assay: Antibacterial activity against drug-resistant carbapenemase producing Klebsiella pneumoniae clinical isolate KP-14-5 after 16 to 20 hrs by broth microdilution method; type: functional
Procedure, shortened: (§1)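 CLSI broth microdilution in Mueller-Hinton broth. A 4-6 h culture was diluted to about 10⁶ CFU/mL and mixed 1:1 with compound dilutions prepared at 256 to 0.5 µg/mL from aqueous stocks. Plates were incubated at 37 °C for 16-20 h and read visually for MIC. Each concentration was run in duplicate, and the experiment was repeated at least twice. Vancomycin and meropenem were comparators.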

Escherichia coli [3] = assay: Antibacterial activity against drug-resistant NDM1 producing Escherichia coli clinical isolate EA-14-61 after 16 to 20 hrs by broth microdilution method; type: functional; procedure, shortened: as §1
Salmonella enterica = assay: Antibacterial activity against Salmonella enterica ATCC 13076 after 16 to 20 hrs by broth microdilution method; type: functional
Procedure, shortened: (§2)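 Broth microdilution per CLSI. Bacteria grown 4-6 h (about 10⁸ CFU/mL), then diluted to about 10⁶ CFU/mL. Medium: Mueller-Hinton broth, except Luria-Bertani broth for E. coli. Compounds in sterile water, twofold series 256-0.5 µg/mL, mixed 1:1 with inoculum, 37 °C for 16-20 h. MIC is the lowest concentration without visible growth. Duplicate wells; experiment repeated at least twice.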

Klebsiella pneumoniae [4] = assay: Antibacterial activity against drug-resistant carbapenemase producing Klebsiella pneumoniae clinical isolate KP-14-8 after 16 to 20 hrs by broth microdilution method; type: functional; procedure, shortened: as §1
Staphylococcus aureus [5] = assay: Ratio of MBC99.9 for methicillin-resistant Staphylococcus aureus in presence of 50% sheep serum to MBC99.9 for methicillin-resistant Staphylococcus aureus ATCC 29213 in presence of 50% sheep plasma; type: functional
Procedure, shortened: (§3)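 MRSA at 10⁵ CFU/mL in 50% MHB plus 50% sheep serum, plasma or defibrinated blood; serum and plasma were obtained by centrifugation at 3,500 rpm for 10 min. Aqueous dilutions prepared at 512-4 µg/mL were added 1:3 to the suspension and incubated for 20-24 h at 37 °C. Well contents (20 µL) were plated on MHA for 20-24 h, and MBC was the concentration giving no colonies.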

Staphylococcus aureus [6] = assay: Bactericidal activity against methicillin-resistant Staphylococcus aureus in presence of 50% sheep serum after 20 to 24 hrs; type: functional; details: read-out: MBC99.9; procedure, shortened: as §3
Klebsiella pneumoniae [7] = assay: Antibacterial activity against drug-resistant carbapenemase producing Klebsiella pneumoniae clinical isolate EC-13-23 after 16 to 20 hrs by broth microdilution method; type: functional; procedure, shortened: as §1
[8] = Hemolytic activity in sheep RBC after 1 hr; type: ADME, cell-based, Ovis aries, Erythrocyte; details: sheep red blood cells (erythrocytes)
Procedure, shortened: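 Sheep red blood cells (150 µL suspension) mixed with 50 µL of compound dilutions (5120-10 µg/mL), 1 h at 37 °C, then centrifuged. Supernatant read at 540 nm. Percent hemolysis calculated relative to RBC-only control (0%) and 0.1% Triton X-100 (100%).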

Staphylococcus aureus [9] = assay: Disruption of 24 hrs cultured Staphylococcus aureus ATCC 29213 biofilm assessed as cell viability in biofilm at 8 ug/ml after 24 hrs by crystal violet staining-based assay (reference value: 15.96 log10CFU/ml); type: functional
Staphylococcus aureus [10] = assay: Bactericidal activity against Staphylococcus aureus ATCC 29213 preincubated with 50% sheep plasma at 512 ug/ml for 3 to 6 hrs followed by compound serial dilution and subsequent bacterial inoculation measured after 20 to 24 hrs; type: functional; details: read-out: MBC99.9
Procedure, shortened: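 Compound at 512 µg/mL in 50% water/50% sheep plasma, preincubated at 37 °C for 0, 3 or 6 h. Then serially diluted (256-4 µg/mL) and combined 50:150 µL with S. aureus at 10⁵ CFU/mL, 37 °C for 20-24 h. MBC determined by plating; three parallel samples.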

Escherichia coli [11] = assay: Induction of inner membrane permeabilization in Escherichia coli ATCC 25922 at 10 to 20 ug/ml measured every 2 mins for 12 mins by propidium iodide staining-based fluorescence assay; type: functional, organism-based
Procedure, shortened: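 Mid-log cells (~10⁸ CFU/mL) were suspended in PBS (S. aureus) or HEPES/glucose/KCl (E. coli). They were preincubated with propidium iodide for 30 min (S. aureus) or 40 min (E. coli), and baseline fluorescence was read for 8 min. Compound was added to 20 µg/mL final, and fluorescence (ex 535/em 617 nm) was read every 2 min for 12 min.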

Staphylococcus aureus [12] = assay: Antibacterial activity against Staphylococcus aureus ATCC 29213 at sub MIC after 20 passages; type: functional, organism-based
Procedure, shortened: (§4)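 The MIC was first measured by broth microdilution. Cells grown at MIC/2 were then carried into a fresh MIC assay after each 24 h, repeated over 20 serial passages. Norfloxacin (S. aureus) and colistin (E. coli) served as control antibiotics. Resistance was defined as a >4-fold rise over the original MIC.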

Escherichia coli [13] = assay: Antibacterial activity against drug-resistant NDM1 producing Escherichia coli clinical isolate Ecl-14-59 after 16 to 20 hrs by broth microdilution method; type: functional; procedure, shortened: as §1
Staphylococcus aureus [14] = assay: Disruption of 24 hrs cultured Staphylococcus aureus ATCC 29213 biofilm assessed as cell viability in biofilm at 2 ug/ml after 24 hrs by crystal violet staining-based assay (reference value: 15.96 log10CFU/ml); type: functional
Klebsiella pneumoniae [15] = assay: Antibacterial activity against drug-resistant carbapenemase producing Klebsiella pneumoniae clinical isolate KP-14-4 after 16 to 20 hrs by broth microdilution method; type: functional; procedure, shortened: as §1
Staphylococcus aureus [16] = assay: Disruption of 24 hrs cultured Staphylococcus aureus ATCC 29213 biofilm assessed as cell viability in biofilm at 4 ug/ml after 24 hrs by crystal violet staining-based assay (reference value: 15.96 log10CFU/ml); type: functional
Escherichia coli [17] = assay: Antibacterial activity against drug-resistant NDM1 producing Escherichia coli clinical isolate CF-15-61 after 16 to 20 hrs by broth microdilution method; type: functional; procedure, shortened: as §1
Staphylococcus aureus [18] = assay: Induction of cytoplasmic membrane depolarization in Staphylococcus aureus ATCC 29213 at 10 to 20 ug/ml measured every 2 mins for 12 mins by DiSC35 dye-based fluorescence assay; type: functional, organism-based
Procedure, shortened: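 Mid-log cells (~10⁸ CFU/mL) were suspended in PBS (S. aureus) or HEPES/glucose/KCl with EDTA (E. coli). They were preloaded with DiSC3(5) for 30 min (S. aureus) or 40 min (E. coli), and baseline fluorescence was read for 8 min. Compound was added to 20 µg/mL final, and fluorescence (ex 622/em 670 nm) was read every 2 min for 12 min. Water served as control.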

Staphylococcus aureus [19] = assay: Disruption of 24 hrs cultured Staphylococcus aureus ATCC 29213 biofilm assessed as cell viability in biofilm at 64 ug/ml after 24 hrs by crystal violet staining-based assay (reference value: 15.96 log10CFU/ml); type: functional
Klebsiella pneumoniae [20] = assay: Antibacterial activity against drug-resistant carbapenemase producing Klebsiella pneumoniae clinical isolate KP-13-54 after 16 to 20 hrs by broth microdilution method; type: functional; procedure, shortened: as §1
Enterococcus faecalis = assay: Antibacterial activity against Enterococcus faecalis ATCC 29212 after 16 to 20 hrs by broth microdilution method; type: functional; procedure, shortened: as §2
Escherichia coli [21] = assay: Antibacterial activity against Escherichia coli ATCC 25922 at sub MIC after 20 passages; type: functional, organism-based; procedure, shortened: as §4
Staphylococcus aureus [22] = assay: Disruption of 24 hrs cultured Staphylococcus aureus ATCC 29213 biofilm assessed as decrease in cell viability in biofilm after 24 hrs by crystal violet staining-based assay; type: functional, organism-based

CCCCCCCC[N+](C)(C)CC(=O)Nc1ccc(C(=O)/C=C/c2ccccc2F)cc1.[Cl-] gave an Activity (Staphylococcus aureus [1]) of 10.95 log10CFU/ml, an MIC (Klebsiella pneumoniae [2]) of 4 µg/mL and an MIC (Escherichia coli [3]) of 4 µg/mL. The MIC (Salmonella enterica) was 4 µg/mL, the MIC (Klebsiella pneumoniae [4]) was 4 µg/mL and the Ratio (Staphylococcus aureus [5]) was 2. It also gave an MBC (Staphylococcus aureus [6]) of 32 µg/mL, an MIC (Klebsiella pneumoniae [7]) of 4 µg/mL and an HC50 at 1 h [8] of 137 µg/mL. The Activity (Staphylococcus aureus [9]) was 11.696 log10CFU/ml, the MBC (Staphylococcus aureus [10]) was 16 µg/mL and the Activity (Escherichia coli [11]) was “Active”. For the same compound, the Activity (Staphylococcus aureus [12]) was “Active”, the MIC (Escherichia coli [13]) was 16 µg/mL and the Activity (Staphylococcus aureus [14]) was 13.93 log10CFU/ml. It also gave an MIC (Klebsiella pneumoniae [15]) of 4 µg/mL, an Activity (Staphylococcus aureus [16]) of 12.93 log10CFU/ml and an MIC (Escherichia coli [17]) of 4 µg/mL. The Activity (Staphylococcus aureus [18]) was “Active”, the Activity (Staphylococcus aureus [19]) was 9.41 log10CFU/ml and the MIC (Klebsiella pneumoniae [20]) was 4 µg/mL. For the same compound, the MIC (Enterococcus faecalis) was 1 µg/mL, the Activity (Escherichia coli [21]) was “Active” and the Activity (Staphylococcus aureus [22]) was “Dose-dependent effect”.
